Laboratory results: ChEMBL document CHEMBL3045066, “Synthesis, structure-activity relationships (SAR) and in silico studies of coumarin derivatives with antifungal activity” (2013)
≈ marks a conversion by molar mass, not a printed value.

Key:
Type in all cases: functional
Aspergillus fumigatus [1] = assay: Antifungal activity against Aspergillus fumigatus ATCC 46913 after 72 hr by broth microdilution method; settings: ATCC 46913, 72 h
Procedure, shortened: (§1)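 Molds were grown 7 days on SDA at 25–28 °C, and conidia were harvested in sterile 0.85% NaCl. Conidia were counted by hemocytometer and adjusted to about 5 × 10^6 conidia/mL. Microdilution used Sabouraud broth in 96-well plates with compound at 2048 to 8 μg/mL and about 2.5 × 10^5 conidia/mL per well. Plates were incubated at 25–28 °C for 72 h, with readings confirmed at 7 days. Amphotericin B was the reference.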

Aspergillus fumigatus [2] = assay: Antifungal activity against Aspergillus fumigatus IPP 210 after 72 hr by broth microdilution method; settings: IPP 210, 72 h; procedure, shortened: as §1
Aspergillus fumigatus [3] = assay: Antifungal activity against Aspergillus fumigatus ATCC 16913 after 72 hr by broth microdilution method; settings: for MIC: Aspergillus fumigatus, ATCC 16913, 72 h; procedure, shortened: as §1
Aspergillus flavus [4] = assay: Antifungal activity against Aspergillus flavus LM 210 after 72 hr by broth microdilution method; settings: LM 210, 72 h; procedure, shortened: as §1
Aspergillus flavus [5] = assay: Antifungal activity against Aspergillus flavus ATCC 16013 after 72 hr by broth microdilution method; settings: ATCC 16013, 72 h; procedure, shortened: as §1
Aspergillus flavus [6] = assay: Antifungal activity against Aspergillus flavus LM 247 after 72 hr by broth microdilution method; settings: LM 247, 72 h; procedure, shortened: as §1
Aspergillus fumigatus [7] = assay: Antifungal activity against Aspergillus fumigatus ATCC 40640 after 72 hr by broth microdilution method; settings: ATCC 40640, 72 h; procedure, shortened: as §1
Aspergillus flavus [8] = assay: Antifungal activity against Aspergillus flavus LM 26 after 72 hr by broth microdilution method; settings: LM 26, 72 h; procedure, shortened: as §1

Row | SMILES | MIC (Aspergillus fumigatus [1]) [µg/mL] | MIC (Aspergillus fumigatus [2]) [µg/mL] | log(1/MIC) (Aspergillus fumigatus [3]) | MIC (Aspergillus fumigatus [3]) [µg/mL] | MIC (Aspergillus flavus [4]) [µg/mL] | MIC (Aspergillus flavus [5]) [µg/mL] | MIC (Aspergillus flavus [6]) [µg/mL] | MIC (Aspergillus fumigatus [7]) [µg/mL] | MIC (Aspergillus flavus [8]) [µg/mL]
1 | C=CCOc1ccc2oc(=O)ccc2c1 | ≥ 2050 | ≥ 2050 | 1.99 | ≥ 2050 | ≥ 2050 | ≥ 2050 | ≥ 2050 | ≥ 2050 | ≥ 2050
2 | O=c1ccc2cc(O)ccc2o1 [6-HYDROXYCOUMARIN] | ≥ 2050 | ≥ 2050 | 1.89 | ≥ 2050 | ≥ 2050 | ≥ 2050 | ≥ 2050 | ≥ 2050 | ≥ 2050
3 | COc1cc2ccc(=O)oc2c(O)c1O [FRAXETIN] | ≥ 2050 | ≥ 2050 | 2 | ≥ 2050 | ≥ 2050 | ≥ 2050 | ≥ 2050 | ≥ 2050 | ≥ 2050
4 | O=c1oc2ccccc2c(O)c1Cc1c(O)c2ccccc2oc1=O [DICUMAROL] | ≥ 2050 | ≥ 2050 | 2.21 | ≥ 2050 | ≥ 2050 | ≥ 2050 | ≥ 2050 | ≥ 2050 | ≥ 2050
5 | CC(C)=CCC/C(C)=C/COc1ccc2oc(=O)ccc2c1 | ≥ 2050 | ≥ 2050 | 2.16 | ≥ 2050 | ≥ 2050 | ≥ 2050 | ≥ 2050 | ≥ 2050 | ≥ 2050
6 | COc1cc2ccc(=O)oc2cc1O [SCOPOLETIN] | ≥ 2050 | ≥ 2050 | 1.97 | ≥ 2050 | ≥ 2050 | ≥ 2050 | ≥ 2050 | ≥ 2050 | ≥ 2050
7 | CC(=O)Oc1ccc2ccc(=O)oc2c1 [7-ACETOXYCOUMARIN] | 64 (≈ 313 µM) | 64 (≈ 313 µM) | 3.5 | 64 (≈ 313 µM) | 64 (≈ 313 µM) | 64 (≈ 313 µM) | 128 (≈ 627 µM) | 64 (≈ 313 µM) | 64 (≈ 313 µM)
8 | O=c1ccc2cc(O)c(O)cc2o1 [ESCULETIN] | ≥ 2050 | ≥ 2050 | 1.93 | ≥ 2050 | ≥ 2050 | ≥ 2050 | ≥ 2050 | ≥ 2050 | ≥ 2050
9 | CC(C)=CCC/C(C)=C/COc1ccc2ccc(=O)oc2c1 [AURAPTENE] | ≥ 2050 | ≥ 2050 | 2.16 | ≥ 2050 | ≥ 2050 | ≥ 2050 | ≥ 2050 | ≥ 2050 | ≥ 2050
10 | O=c1ccc2ccc(O)cc2o1 [UMBELLIFERONE] | ≥ 2050 | ≥ 2050 | 1.89 | ≥ 2050 | ≥ 2050 | ≥ 2050 | ≥ 2050 | ≥ 2050 | ≥ 2050
11 | O=c1cc(O)c2ccccc2o1 [4-HYDROXYCOUMARINS] | ≥ 2050 | ≥ 2050 | 1.89 | ≥ 2050 | ≥ 2050 | ≥ 2050 | ≥ 2050 | ≥ 2050 | ≥ 2050
12 | CC(C)=CCOc1ccc2oc(=O)ccc2c1 | ≥ 2050 | ≥ 2050 | 2.05 | ≥ 2050 | ≥ 2050 | ≥ 2050 | ≥ 2050 | ≥ 2050 | ≥ 2050

Further lines, results first:

Row | MIC (Aspergillus fumigatus [1]) [µg/mL] | MIC (Aspergillus fumigatus [2]) [µg/mL] | log(1/MIC) (Aspergillus fumigatus [3]) | MIC (Aspergillus fumigatus [3]) [µg/mL] | MIC (Aspergillus flavus [4]) [µg/mL] | MIC (Aspergillus flavus [5]) [µg/mL] | MIC (Aspergillus flavus [6]) [µg/mL] | MIC (Aspergillus fumigatus [7]) [µg/mL] | MIC (Aspergillus flavus [8]) [µg/mL] | SMILES
13 | 1020 (≈ 5390 µM) | 1020 (≈ 5390 µM) | 2.26 | 1020 (≈ 5390 µM) | 1020 (≈ 5390 µM) | 1020 (≈ 5390 µM) | ≥ 2050 | 1020 (≈ 5390 µM) | 1020 (≈ 5390 µM) | O=C(O)c1cc2ccccc2oc1=O [COUMARIN-3-CARBOXYLIC ACID]
14 | 2 (≈ 2.16 µM) | 2 (≈ 2.16 µM) |  | 2 (≈ 2.16 µM) | 2 (≈ 2.16 µM) | 2 (≈ 2.16 µM) | 8 (≈ 8.66 µM) | 2 (≈ 2.16 µM) | 512 (≈ 554 µM) | C[C@@H]1[C@H](O)[C@@H](C)/C=C/C=C/C=C/C=C/C=C/C=C/C=C/[C@H](O[C@@H]2O[C@H](C)[C@@H](O)[C@H](N)[C@@H]2O)C[C@@H]2O[C@](O)(C[C@@H](O)C[C@@H](O)[C@H](O)CC[C@@H](O)C[C@@H](O)CC(=O)O[C@H]1C)C[C@H](O)[C@H]2C(=O)O [AMPHOTERICIN B]
15 | 16 (≈ 78.4 µM) | 16 (≈ 78.4 µM) | 4.1 | 16 (≈ 78.4 µM) | 16 (≈ 78.4 µM) | 16 (≈ 78.4 µM) | 16 (≈ 78.4 µM) | 16 (≈ 78.4 µM) | 16 (≈ 78.4 µM) | CC(=O)Oc1cc(=O)oc2ccccc12
16 | 1020 (≈ 7010 µM) | 1020 (≈ 7010 µM) | 2.15 | 1020 (≈ 7010 µM) | 1020 (≈ 7010 µM) | 1020 (≈ 7010 µM) | 1020 (≈ 7010 µM) | 1020 (≈ 7010 µM) | 1020 (≈ 7010 µM) | O=c1ccc2ccccc2o1 [COUMARIN]
17 | 32 (≈ 158 µM) | 64 (≈ 317 µM) | 3.8 | 32 (≈ 158 µM) | 32 (≈ 158 µM) | 32 (≈ 158 µM) | 1020 (≈ 5060 µM) | 32 (≈ 158 µM) | 64 (≈ 317 µM) | C=CCOc1cc(=O)oc2ccccc12
18 | 64 (≈ 317 µM) | 64 (≈ 317 µM) | 3.49 | 64 (≈ 317 µM) | 64 (≈ 317 µM) | 64 (≈ 317 µM) | 256 (≈ 1270 µM) | 64 (≈ 317 µM) | 64 (≈ 317 µM) | C=CCOc1ccc2ccc(=O)oc2c1 [7-ALLYLOXYCOUMARIN]
19 | 16 (≈ 77.2 µM) | 16 (≈ 77.2 µM) | 4.11 | 16 (≈ 77.2 µM) | 16 (≈ 77.2 µM) | 16 (≈ 77.2 µM) | 16 (≈ 77.2 µM) | 16 (≈ 77.2 µM) | 16 (≈ 77.2 µM) | O=c1ccc2cc([N+](=O)[O-])c(O)cc2o1
20 | 512 (≈ 2060 µM) | 512 (≈ 2060 µM) | 2.68 | 512 (≈ 2060 µM) | 512 (≈ 2060 µM) | 512 (≈ 2060 µM) | 512 (≈ 2060 µM) | 512 (≈ 2060 µM) | 512 (≈ 2060 µM) | CCOC(=O)COc1ccc2ccc(=O)oc2c1
21 | 1020 (≈ 4940 µM) | 1020 (≈ 4940 µM) | 2.3 | 1020 (≈ 4940 µM) | 1020 (≈ 4940 µM) | 1020 (≈ 4940 µM) | 1020 (≈ 4940 µM) | 1020 (≈ 4940 µM) | 1020 (≈ 4940 µM) | O=c1oc2ccccc2c(O)c1[N+](=O)[O-]
22 | 64 (≈ 395 µM) | 64 (≈ 395 µM) | 3.4 | 64 (≈ 395 µM) | 128 (≈ 789 µM) | 128 (≈ 789 µM) | 128 (≈ 789 µM) | 64 (≈ 395 µM) | 128 (≈ 789 µM) | O=c1oc2ccccc2cc1O [3-HYDROXYCOUMARIN]
23 | 256 (≈ 1250 µM) | 256 (≈ 1250 µM) | 2.89 | 256 (≈ 1250 µM) | 256 (≈ 1250 µM) | 256 (≈ 1250 µM) | 256 (≈ 1250 µM) | 256 (≈ 1250 µM) | 256 (≈ 1250 µM) | CC(=O)Oc1ccc2oc(=O)ccc2c1
24 | 512 (≈ 2030 µM) | 512 (≈ 2030 µM) | 2.69 | 512 (≈ 2030 µM) | 512 (≈ 2030 µM) | 512 (≈ 2030 µM) | 512 (≈ 2030 µM) | 512 (≈ 2030 µM) | 512 (≈ 2030 µM) | O=c1ccc2c([N+](=O)[O-])c(O)c([N+](=O)[O-])cc2o1
25 | 128 (≈ 556 µM) | 128 (≈ 556 µM) | 3.25 | 128 (≈ 556 µM) | 1020 (≈ 4450 µM) | 1020 (≈ 4450 µM) | 1020 (≈ 4450 µM) | 128 (≈ 556 µM) | 1020 (≈ 4450 µM) | CC(C)=CCOc1ccc2ccc(=O)oc2c1 [7-PRENYLOXYCOUMARIN]
